According to PMC11094418 (Clinical Cancer Research, 2024):

Legend:
[1] = phase Ib pharmacokinetics, plasma, day 5 of cycle 1, LC/MS-MS; assay type: in vivo, human
Summary of the method: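 Oral test compound was given on days 1–5 and 15–19 of 28-day cycles with FOLFIRI/bevacizumab. Blood was drawn on cycle 1 day 5 at predose and at 1, 2, 3, 4, 8, 24, 48 and 72 h postdose. Plasma drug concentrations were measured by LC/MS-MS, and pharmacokinetic parameters were calculated from these.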

[2] = test system: DLD1 isogenic KRAS^WT/G13D (KRAS MUT) and KRAS^WT/− (KRAS WT) colorectal cancer cells; assay: analysis of mitotic cells by flow cytometry; assay type: cell-based; conditions: 100 nmol/L, 24 hours, Fig. 1B
[3] = phase Ib safety: onvansertib-related AEs; assay type: in vivo, human; conditions: all dose levels
Summary of the method: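 Oral test compound was dose-escalated (3+3 design; 12, 15, 18 mg/m2) on days 1–5 and 15–19 of 28-day cycles. It was given with FOLFIRI and bevacizumab 5 mg/kg i.v. on days 1 and 15. Patients receiving ≥1 dose were evaluable. AEs were graded by NCI CTCAE v4.03, investigators assigned causality, and data were summarized descriptively.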

[4] = cited from earlier work
[5] = test system: DLD1 isogenic KRAS^WT/G13D (KRAS MUT) and KRAS^WT/− (KRAS WT) colorectal cancer cells; assay: proliferation assay, cell viability by CellTiterGlo; assay type: cell-based; conditions: 72 hours, Fig. 1A
[6] = test system: HCT116 KRAS-mutant colorectal cancer xenograft model; assay: HCT116 xenograft in Balb/c nude mice; assay type: in vivo; conditions: 42 days
Summary of the method: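 Female Balb/c nude mice aged 6–9 weeks, inoculated subcutaneously with 5 million HCT116 cells and randomized at 100–150 mm3. Groups received vehicle, oral test compound (0.5% methylcellulose + 0.1% Tween80 suspension), an i.p. chemotherapy agent in saline, or the combination for 42 days. Tumor volume and body weight were measured twice weekly. Mean ± SEM, n=7–8/group.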

Structure (SMILES): CN1CCN(c2ccc(OC(F)(F)F)c(Nc3ncc4c(n3)-c3c(c(C(N)=O)nn3CCO)CC4)c2)CC1 [onvansertib]
- AUC0–24 ([1]; 12 mg/m^2, mean ± SD): 2,020 ± 880 ng/mL.hours
- Cmax ([1]; 12 mg/m^2, mean ± SD): 163 ± 82 ng/mL
- Tmax ([1]; 12 mg/m^2, mean ± SD): 5.29 ± 8.32 h
- t1/2 ([1]; 12 mg/m^2, mean ± SD): 13.8 ± 2.1 h
- AUC0–24 ([1]; 15 mg/m^2, mean ± SD): 1,520 ± 650 ng/mL.hours
- Cmax ([1]; 15 mg/m^2, mean ± SD): 169 ± 64 ng/mL
- Tmax ([1]; 15 mg/m^2, mean ± SD): 1.80 ± 0.84 h
- t1/2 ([1]; 15 mg/m^2, mean ± SD): 13.9 ± 4.3 h
- AUC0–24 ([1]; 18 mg/m^2, mean ± SD): 2,290 ± 730 ng/mL.hours
- Cmax ([1]; 18 mg/m^2, mean ± SD): 191 ± 25 ng/mL
- Tmax ([1]; 18 mg/m^2, mean ± SD): 2.40 ± 1.20 h
- t1/2 ([1]; 18 mg/m^2, mean ± SD): 13.8 ± 2.3 h
- terminal half-life in plasma ([1]; all dose levels): around 14 hours
- mitotic arrest in DLD1 KRAS MUT cells compared with KRAS WT cells [2]: increased
- G3/G4 neutropenia, patients [3]: 28%
- diarrhea, patients [3]: 50%
- fatigue, patients [3]: 44%
- nausea, patients [3]: 50%
- number of onvansertib-related G3 or G4 AEs [3]: 15
- vomiting, patients [3]: 22%
- human half-life ([4]; oral): approximately 24 hours
- dose-limiting toxicities (DLT) ([4]; single agent, 6, 12, and 24 mg/m^2/day for 5 out of 21 days): no dose-limiting toxicities
- cell death in DLD1 KRAS MUT cells compared with KRAS WT cells [5]: increased
- tumor growth compared with the vehicle-treated group ([6]; oral, 45 mg/kg, daily): significantly reduced tumor growth

Structure (SMILES): CCc1c2c(nc3ccc(OC(=O)N4CCC(N5CCCCC5)CC4)cc13)-c1cc3c(c(=O)n1C2)COC(=O)[C@]3(O)CC [irinotecan, reference compound]
- tumor growth compared with the vehicle-treated group ([6]; intraperitoneally, 5 mg/kg, twice a week): significantly reduced tumor growth
